Laboratory results reported in ChEMBL document CHEMBL1129664, “Neuroactive polyamine wasp toxins: nuclear magnetic resonance spectroscopic analysis of the protolytic properties of philanthotoxin-343” (J Med Chem, 1996).

Experiments:
[1] = Macroscopic pKa value at 27 C, ionic strength 0.1 M; assay type: physicochemical
[2] = Macroscopic pKa value at 25 C, ionic strength 1 M; assay type: physicochemical
How it was run: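 13C and 1H NMR titration in D2O, following chemical shifts against pD at 25 °C, ionic strength 1 M, with a 22 mM solution for the shift data. Carbons of the polyamine chain were assigned from shift data and total ionization shifts. Proton shifts were too small for quantitative analysis, so 1H titration curves were used only qualitatively.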

[3] = Macroscopic pKa value at 25 C, ionic strength 0.1 M; assay type: physicochemical

Structure (SMILES)	pKa ([1]; read-out: pK1)	pKa ([1]; read-out: pK2)	pKa ([1]; read-out: pK3)	pKa ([1]; read-out: pK4)	pKa ([2]; read-out: pK1)	pKa ([2]; read-out: pK2)	pKa ([2]; read-out: pK3)	pKa ([3]; read-out: pK1)	pKa ([3]; read-out: pK2)	pKa ([3]; read-out: pK3)	pKa (physchem)	pKa ([2]; read-out: pK4)
NCCCCNCCCNCCCN	7.59	9.24	10.5	11.1								
CCCC(=O)NC(Cc1ccc(O)cc1)C(=O)NCCCNCCCCNCCCN (stereo unspecified)					8.5	9.5	10.4					11.4
NCCCCNCCCN [SPERMIDINE]					8.93	10.3	10.9	8.15	9.74	10.2		

Second part, led by results:

pKa ([1]; read-out: pK1)	pKa ([1]; read-out: pK2)	pKa ([1]; read-out: pK3)	pKa ([1]; read-out: pK4)	pKa ([2]; read-out: pK1)	pKa ([2]; read-out: pK2)	pKa ([2]; read-out: pK3)	pKa ([3]; read-out: pK1)	pKa ([3]; read-out: pK2)	pKa ([3]; read-out: pK3)	pKa (physchem)	Structure (SMILES)	pKa ([2]; read-out: pK4)
				8.69	9.31	10.7	7.91	8.68	10.2	10.6	NCCCNCCCCNCCCN [SPERMINE]	10.8
7.36	8.81	10.1	10.8								NCCCNCCCNCCCN [THERMINE]	
